Series [1] in a line: Microscale thermophoresis. The format is binding. To be noted: MST; for Hill coefficient / cooperativity factor (n) of binding with CS: Hill fit, n > 1 positive, n < 1 negative cooperativity. Summed up: (§1)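 Peptide labeled with 5-FAM at the N-terminus was spun at 14,000 g for 10 min, then used at 200 nM. MST was run at 50% excitation and 40% MST power, room temperature, with 20 s traces. A Hill fit of ΔF_Norm gave Kd and n. n=3 independent runs, mean ± SD.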

The conditions of series [2]: over 7-days desorption period; cited from earlier work.
The conditions of series [3]: solute concentration inside cartilage relative to surrounding bath; cited from earlier work.
Series [4] is classed as in vivo. To be noted: quadriceps and patellar tendon, fat pad; rat, 24 h after IA injection, Cy5 label. Summed up: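 Healthy male Wistar rats (8–10 weeks, 350–400 g) received 50 μl of 300 μM Cy5-labeled test peptide intra-articularly through the patellar tendon, with saline controls. Legs were flexed to spread the dose, and rats were killed at 24 h. Harvested knee tissues were imaged by confocal microscopy at 10X, with Z-stacks reconstructed to X-Z sections for penetration depth. N=6 joints per treatment.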

The target in series [5] is γ-Globulin. The series can be described thus: Microscale thermophoresis. The format is binding, bovine. To be noted: MST; for Hill coefficient / cooperativity factor (n) of binding with γ-Globulin: Hill fit. The method, boiled down:
as §1
For orientation: MST reads how a fluorescent partner responds to local heating, with and without ligand.

Series [6] is described as follows: Equilibrium intra-cartilage uptake of CPCs in bovine cartilage explants. To be noted: 30 μM CPC, 24 h, 37°C; for Intra-cartilage uptake in presence of HA (comparison between CPCs): 3 mg/ml HA; for Intra-cartilage uptake in presence of BSA (comparison between CPCs) / Intra-cartilage equilibrium uptake ratio (RU): 12 mg/ml BSA; for Intra-cartilage equilibrium uptake ratio (RU): Healthy (simulated) SF: 3 mg/ml HA, 0.1 mg/ml DLPC in PBS pH 7.4, bath fluorescence, mean, n >= 6; for Reduction of intra-cartilage uptake in Healthy SF relative to PBS: Healthy SF vs PBS.

The nature of series [7]: Microscale thermophoresis. The series is classed as binding. To be noted: MST, HA titrated up to 2 μM (physiological SF concentration).

Some results are limits rather than exact numbers.

As for (AK)7AFAFAF [CPC +F], in series [1], the “Binding with CS-GAG compared with CPC +N” value is on record as “stronger binding” and the “Hill coefficient / cooperativity factor (n) of binding with CS” value was 1.6.

In the case of (AK)7ANANAN [CPC +N], the “Hill coefficient / cooperativity factor (n) of binding with CS” value in series [1] is 0.8.

As to RRRR(AARRR)3 R [CPC +14A], the Retained within cartilage in series [2] is on record as > 95%. For the same substance, the Intra-cartilage uptake in series [3] was 350. The “Confocal fluorescence signal in less GAG-rich tissues” value in series [4] is given as “weak fluorescence signal”. In series [5], the “Kd with γ-Globulin, fold lower than that of CPC +14N” value was found to be 1.8 x and the “Hill coefficient / cooperativity factor (n) of binding with γ-Globulin” value worked out at 0.67. Besides, in series [6], the “Intra-cartilage uptake in presence of HA (comparison between CPCs)” value is “no significant difference”, the “Intra-cartilage uptake in presence of BSA (comparison between CPCs)” value is given as “no significant difference” and the “Reduction of intra-cartilage uptake in Healthy SF relative to PBS” value is 4.5 x. The “Intra-cartilage equilibrium uptake ratio (RU)” value in series [6] (12 mg/ml γ-Globulin) is 80. Moreover, the “Binding with HA as ligand” value in series [7] is reported as “completely unbound”.

Turning to RRRR(NNRRR)3 R [CPC +14N], the “Confocal fluorescence signal in less GAG-rich tissues” value in series [4] was “weak fluorescence signal”. Moreover, the “Hill coefficient / cooperativity factor (n) of binding with γ-Globulin” value in series [5] amounted to 0.67. Moreover, in series [1], the “Hill coefficient / cooperativity factor (n) of binding with CS” value was found to be 1.6. Also, the “Intra-cartilage uptake in presence of phospholipids (DLPC), comparison” value in series [6] (0.1 mg/ml DLPC) is recorded as “higher uptake than CPC +14A”. Moreover, in series [6], the “Intra-cartilage uptake in presence of HA (comparison between CPCs)” value is on record as “no significant difference”, the “Intra-cartilage uptake in presence of BSA (comparison between CPCs)” value is listed as “no significant difference” and the “Reduction of intra-cartilage uptake in Healthy SF relative to PBS” value came out at 2.7 x. In series [6] (12 mg/ml γ-Globulin), the “Intra-cartilage uptake relative to CPC +14A (fold higher)” value worked out at 2.8 x and the “Intra-cartilage equilibrium uptake ratio (RU)” value is listed as 120. For the same substance, the “Intra-cartilage uptake relative to CPC +14A (fold higher)” value in series [6] (Healthy SF) amounted to 1.5 x. The “Intra-cartilage uptake relative to CPC +14A (fold higher)” value in series [6] (OA SF) is 2 x. Further, in series [7], the “Binding with HA as ligand” value is “completely unbound”.

The values are drawn from PMC10441566 (Acta biomaterialia, 2022).
